Measurements: ChEMBL document CHEMBL1275383, “Synthesis and antioxidant properties of pulvinic acids analogues” (Bioorg Med Chem, 2010)
Active and inactive are the calls of the source. The calls are words filed in the database; no cut-off is given here.

Assays:
Type in all cases: functional
[1] = Antioxidant activity assessed as beta-carotene bleaching activity at 24 uM after 4 hrs by spectrophotometry relative to control
Outline: (§1)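 Emulsion of β-carotene, linoleic acid and Tween 40 in oxygen-saturated water added to compound in ethanol (24 or 116 µM). Incubated at 50 °C, absorbance at 470 nm read at zero and followed over 4 h. % protection = [1 − (A0 − At)/(Ac0 − Act)] × 100 versus no-compound control; triplicate, averaged.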

[2] = Antioxidant activity assessed as protection against 340 Gy gamma-radiation-induced thymidine degradation in 12.5 mM phosphate buffer at 50 uM by competitive immuno-enzymatic assay
Outline: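 Thymidine at 15 µM with compound at 50 µM, 12.5 mM phosphate buffer, given 340 Gy from a 137Cs source. Remaining intact thymidine measured by competitive immunoassay with anti-thymidine monoclonal antibody; duplicate, averaged.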

[3] = Antioxidant activity against ABTS radical assessed as Trolox equivalent
[4] = Antioxidant activity assessed as beta-carotene bleaching activity at 116 uM after 4 hrs by spectrophotometry relative to contro; outline: as §1
[5] = tested on: Radical scavenging activity; assay: Antioxidant activity assessed as DPPH free radical scavenging activity by measuring [DPPH]/antioxidant EC50 ratio measured every 5 mins for 1 hr
Outline: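 DPPH (200 µM ethanol stock, 100 µM final) mixed 1:1 with compound in ethanol, 10 concentrations (0–1 10^-3 M), duplicate. Read at 515 nm every 5 min for 1 h; % remaining DPPH at steady state plotted against antioxidant/DPPH molar ratio to give EC50. Reported as antiradical power; no value if steady state not reached within 1 h.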

[6] = Antioxidant activity assessed as protection against Fenton oxidation-induced thymidine degradation in 11.4 mM phosphate buffer at 100 uM by competitive immuno-enzymatic assay
[7] = Antioxidant activity assessed as protection against UV/H2O2-induced thymidine degradation in 12.5 mM phosphate buffer at 100 uM by competitive immuno-enzymatic assay
Outline: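 Thymidine at 70 µM with compound at 100 µM and H2O2 at 5 mM in 12.5 mM phosphate buffer, irradiated at 254 nm, 1.75 J cm-2. Intact thymidine quantified by competitive anti-thymidine monoclonal antibody immunoassay; duplicate, averaged.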

SMILES	Activity [1]	Activity [2]	Activity [3]	Activity [4]	Ratio [5]	Activity [6]	Activity [7]
COC(=O)/C(=C1/OC(=O)C(c2ccc(OC)cc2)=C1O)c1ccc(C(C)=O)cc1	Active	34.3%	6.18 mM	Active	3.27	41.1%	41.1%
COC(=O)/C=C1\OC(=O)C(c2ccc([N+](=O)[O-])cc2)=C1O	–	58.5%	18.7 mM	–	–	40.7%	31.5%
COC(=O)/C=C1\OC(=O)C(c2ccc(Br)cc2)=C1O	–	51.7%	17.7 mM	–	1.17	27.1%	41.2%
COC(=O)/C(=C1/OC(=O)C(c2ccc(OC)cc2)=C1O)c1ccccc1C(F)(F)F	–	17.6%	12.1 mM	Active	–	14.8%	46.1%
COC(=O)/C=C1\OC(=O)C(c2cccs2)=C1O	–	51.4%	–	–	–	0%	23.6%
COC(=O)[C@H](O)[C@H]1OC(=O)C(C(=O)OCc2ccccc2)=C1O	–	47.9%	43.3 mM	–	–	2.6%	16.8%
COC(=O)/C(=C1/OC(=O)C(c2ccc(OC)cc2)=C1O)c1ccc(Cl)cc1	–	22.6%	3.97 mM	–	3.37	41.7%	45%
COC(=O)/C=C1\OC(=O)C(c2ccc(C)cc2)=C1O	–	30%	6.51 mM	–	2.56	14.1%	52.7%
COC(=O)/C(=C1/OC(=O)C(c2ccc(OC)cc2)=C1O)c1ccccc1	–	46.4%	1.67 mM	–	3.2	58%	42.9%
COC(=O)/C=C1\OC(=O)C(c2ccc(F)cc2)=C1O	–	52.9%	–	–	1.97	28.3%	69.3%
COC(=O)/C(=C1/OC(=O)C(c2ccc(OC)cc2)=C1O)c1ccco1	–	62%	1.16 mM	–	3.42	0%	28.7%
COC(=O)/C=C1\OC(=O)C(c2ccc(OC)cc2)=C1O	–	73.8%	1.31 mM	> 44%	3.6	32%	30.7%
COC(=O)/C=C1\OC(=O)C(c2ccccc2)=C1O	–	69.4%	46.2 mM	–	3.22	45.8%	37.7%
COC(=O)/C=C1\OC(=O)C(c2ccc(O)cc2)=C1O	–	57.2%	0.48 mM	–	2.85	82.7%	32.6%
COC(=O)[C@H](O)[C@H]1OC(=O)C(c2ccc(C)cc2)=C1O	–	42.7%	1.54 mM	–	3.27	7%	43.8%
COC(=O)/C(=C1/OC(=O)C(c2ccc(OC)cc2)=C1O)c1cccc(O)c1	–	34.2%	1.56 mM	–	3.68	91.6%	50%

SMILES	Activity [1]	Activity [2]	Activity [3]	Activity [4]	Ratio [5]	Activity [6]	Activity [7]
COC(=O)[C@H](O)[C@H]1OC(=O)C(c2ccc(Br)cc2)=C1O	–	60.2%	4.91 mM	–	2.81	37.6%	37.3%
COC(=O)[C@H](O)[C@H]1OC(=O)C(c2ccc(OC)cc2)=C1O	–	87.4%	1.55 mM	–	3.44	25.8%	24.9%
COC(=O)[C@H](O)[C@H]1OC(=O)C(c2ccccc2)=C1O	–	62%	1.94 mM	> 44%	3.57	31%	33.2%
COC(=O)[C@H](O)[C@H]1OC(=O)C(c2ccc(O)cc2)=C1O	–	63.7%	0.6 mM	–	3	93.4%	29.4%
COC(=O)/C(=C1/OC(=O)C(c2ccc(OC)cc2)=C1O)c1cccc(C(F)(F)F)c1	–	46.3%	2.75 mM	–	4.08	33.9%	35.8%
Cc1c(C)c2c(c(C)c1O)CCC(C)(C(=O)O)O2 (stereo not given)	–	5.2%	–	–	–	11.7%	4.4%
COC(=O)/C(=C1/OC(=O)C(c2ccc(OC)cc2)=C1O)c1ccsc1	–	76%	2.69 mM	–	2.97	45.2%	34.8%
COC(=O)[C@H](O)[C@H]1OC(=O)C(c2ccc(OCc3ccccc3)cc2)=C1O	–	37.4%	2.16 mM	–	3.12	21.1%	51%
COC(=O)/C(=C1/OC(=O)C(c2ccc(OC)cc2)=C1O)c1ccoc1	–	77%	1.06 mM	–	3.35	13.8%	36%
COC(=O)/C=C1\OC(=O)C(C(=O)OCc2ccccc2)=C1O	–	23.1%	18.5 mM	–	0.93	0.3%	13.9%
O=C1O[C@H]([C@@H](O)CO)C(O)=C1O	inactive	–	0.64 mM	inactive	4.56	–	–
COC(=O)[C@H](O)[C@H]1OC(=O)C(c2ccc(F)cc2)=C1O	–	39%	2.94 mM	–	4.2	55.2%	55.3%
O=C(O)c1cc(O)c(O)c(O)c1	–	–	1.36 mM	–	11.7	–	–
COC(=O)[C@H](O)[C@H]1OC(=O)C(c2cccs2)=C1O	–	40.3%	–	–	2.25	0%	16.1%
COC(=O)[C@H](O)[C@H]1OC(=O)C(c2ccc([N+](=O)[O-])cc2)=C1O	–	60.9%	24.6 mM	–	–	70.7%	33.4%
COC(=O)[C@H](O)[C@H]1OC(=O)C(C(C)=O)=C1O	–	5.6%	82.7 mM	–	–	0%	7.4%
